# Most compounds without a hit are left out; they make up all but 2.4% or so of the library.
# HTR5A ag ctr: HTR5A agonism, opioid heterodimer counter-screen; P47898; HTR5A agonist assay, luminescence, cell-based; activation, % at 9.3 µM; 340,000 tested, 0.61% active; in the data active = activation mostly above about 9.5%, no sharp cut-off; inactive = mostly below about 7.6%;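 note: 0% = cells with vehicle only and 100% = reference agonist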
# MOR-DOR ag: OPRM1-OPRD1 heterodimerization agonism | 340,000 tested, 0.3% active | AID 504326 | activation, % at 9.3 µM | P35372+P41143 | cells, luminescence; in the data active = activation above about 18%;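 note: 0% = vehicle-treated cells and 100% = reference agonist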
# Target sequence (P35372 whole entry, looked up): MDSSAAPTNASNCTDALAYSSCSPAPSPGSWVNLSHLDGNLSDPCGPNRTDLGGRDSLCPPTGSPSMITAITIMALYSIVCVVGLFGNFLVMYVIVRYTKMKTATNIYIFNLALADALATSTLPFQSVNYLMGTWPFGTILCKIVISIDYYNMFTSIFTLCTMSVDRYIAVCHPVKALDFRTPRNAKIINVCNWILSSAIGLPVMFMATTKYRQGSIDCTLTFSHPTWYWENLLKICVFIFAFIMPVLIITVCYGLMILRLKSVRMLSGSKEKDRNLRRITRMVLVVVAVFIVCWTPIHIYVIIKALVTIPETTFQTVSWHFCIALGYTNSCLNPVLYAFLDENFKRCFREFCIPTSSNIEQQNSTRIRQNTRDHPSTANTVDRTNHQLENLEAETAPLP
# Target sequence (P41143 whole entry, looked up): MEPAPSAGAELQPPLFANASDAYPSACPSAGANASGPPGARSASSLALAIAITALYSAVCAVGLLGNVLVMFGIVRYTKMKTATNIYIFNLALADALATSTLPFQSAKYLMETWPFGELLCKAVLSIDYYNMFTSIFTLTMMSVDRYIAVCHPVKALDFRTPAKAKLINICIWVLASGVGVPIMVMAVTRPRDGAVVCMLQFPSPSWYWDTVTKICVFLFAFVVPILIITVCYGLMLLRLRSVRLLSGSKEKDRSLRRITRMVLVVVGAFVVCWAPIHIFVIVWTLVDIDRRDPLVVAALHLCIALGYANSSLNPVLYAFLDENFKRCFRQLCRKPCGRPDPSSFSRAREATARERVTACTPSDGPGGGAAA
# OPRM1-OPRD1 inv: inverse agonists of human mu-delta opioid receptor heterodimerization | P35372+P41143 | cell-based MOR-DOR heterodimer luminescence, inverse agonism | inhibition, % at 9.3 µM | 340,000 tested, 0.21% active | AID 504357; in the data active = inhibition above about 22%, passing the limit was not always enough;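 note: 0% = cells with DMSO and 100% = wells without cells with DMSO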
# HTR5A inv ag: counter-screen for OPRM1-OPRD1 inverse agonists: human HTR5A inverse agonism; 340,000 tested, 0.083% active; HTR5A cell line, luminescence; inhibition, % at 9.3 µM; in the data active = inhibition mostly above about 23%, no sharp cut-off; inactive = mostly below about 18%;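 note: 0% = cells with DMSO and 100% = no-cell wells with DMSO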
# MC4R ag barr: human MC4R agonism via beta-arrestin. P32245. activation, % at 8.9 µM. U2OS MC4R beta-arrestin complementation, luminescence; percent of melanotan II response, DMSO zero. AID 540308. 360,000 tested, 0.98% active;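 active = activation above a per-plate cutoff, the mean activation of sample wells on that plate plus 3 SD, cut at about 8% in these data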
# MC4R antag cAMP: human MC4R antagonism in cAMP assay. P32245. MC4R-expressing cells, MTII-stimulated cAMP, LANCE TR-FRET. 360,000 tested, 0.48% active. inhibition, % at 6.5 µM;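 active = inhibition above its plate's cutoff, the mean of tested wells on that plate plus 3 SD, cut at about 29% in these data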;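 note: 0% = Melanotan II alone and 100% = Melanotan II plus saturating MCL0020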
#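 System – human MC4R-expressing U2OS cells · Also added – Melanotan II · Dosing – one concentration, 6.5 µM nominal · Timing – 30-min compound, 1-h challenge, 1-h detection, room temperature · Measured by – Eu-cAMP/anti-cAMP TR-FRET, emission 671 nm · Replicates – singlicate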
# MC4R barr ag: human MC4R beta-arrestin agonism confirmation. shares compounds with MC4R ag barr. U2OS MC4R beta-arrestin recruitment, luminescence; scaled DMSO 0%, Melanotan II 100%. activation, % at 8.9 µM. 2,400 tested, 31% active. AID 602192;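 active = mean activation across replicates above the hit cutoff set in the earlier primary screen, cut at about 8% in these data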
# MOR DOR agonist: OPRM1-OPRD1 heterodimer agonism counter-screen; shares compounds with MC4R ag barr; U2OS PathHunter beta-arrestin, beta-gal luminescence; percent of deltorphin B response, DMSO zero; activation, % at 9.2 µM; 2,400 tested, 5.8% active; AID 602194;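 active = mean activation across replicates exceeds the hit threshold derived in the earlier primary screen, cut at about 18% in these data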;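 note: 100% = deltorphin B at 0.9 µM final and 0% = DMSO alone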
# * hit, by the source's call; nt = not tested or not shown.
SMILES,HTR5A ag ctr,MOR-DOR ag,OPRM1-OPRD1 inv,HTR5A inv ag,MC4R ag barr,MC4R antag cAMP,MC4R barr ag,MOR DOR agonist
Cc1occc1-c1nnc(SCC(=O)Nc2nc(-c3ccccc3)cs2)o1,-2,5,-29,-16,24*,-3,2,5
CC(C)(C)c1ccc(C(=O)NCc2nnc(SCC(=O)N3CCCC3)o2)cc1,nt,nt,nt,nt,0,0,nt,nt
Cc1cc(OCC(=O)Nc2cc(C(C)(C)C)on2)ccc1[N+](=O)[O-],5,6,-34,6,2,11,nt,nt
COc1ccc(CC(=O)NCC2CCCN(Cc3cccc(SC)c3)C2)cc1 (stereo unspecified),4,0,2,-16,-2,3,nt,nt
Cn1nc2c3cc(F)ccc3n(Cc3ccc(F)cc3)cc-2c1=O,-2,-4,22,8,0,-1,nt,nt
COc1ccc(/C=N\NS(=O)(=O)c2ccc(Cl)cc2)cc1COc1ccccc1[N+](=O)[O-],-4,1,-5,9,18*,9,10*,6
CCCCN(C)C(=O)c1nc2ccccn2c1CN1CCC[C@H]1CO,1,-3,13,-3,-2,3,nt,nt
CCSc1ccc(-c2cc(NC=O)c3ncc(-c4cccc(C(=O)NCCN(C)C)c4)n3c2)cc1,nt,nt,nt,nt,11*,2,13*,11
Oc1ccc2ccccc2c1C=Nc1ccccc1-c1nc2ccccc2[nH]1,2,2,-12,-4,1,2,nt,nt
Cc1ccc(C(=O)NCCN2C3=NC[C@@H](Cc4ccccc4)N3C[C@H]2Cc2ccc(O)cc2)cc1Br,5,0,2,5,3,8,nt,nt
Clc1ccc2c(c1)C(N1CCNCC1)Cc1ccccc1S2 (stereo unspecified),8,9,-51,-28,10*,-7,19*,23*
Cc1ccc(S(=O)(=O)NN=C2C3CC4CC(C3)CC2C4)cc1[N+](=O)[O-],12,0,2,-58,3,-5,nt,nt
Cc1ccc(NC(=S)NCCc2ccccc2)c(C)c1,3,-2,10,4,-2,1,nt,nt
O=C(Nc1ccc2oc(-c3ccncc3)nc2c1)c1ccc2c(c1)OCO2,0,3,-16,-1,-1,0,nt,nt
Cc1ccc(/C=C/C(=O)Nc2nnc(SCc3ccc(C#N)cc3)s2)o1,3,3,-13,2,51*,9,0,4
Cc1cccc(C)c1NC(=S)N1CCCN(Cc2ccc(F)cc2)C1,0,0,1,-12,-1,7,nt,nt
CN1CCC2(CC1)N=C(c1ccc(F)cc1)C(=S)N2C(=O)c1ccc(C(C)(C)C)cc1,0,7,-34,1,11*,13,5,18
COc1ccc(-c2nsc(SCC(=O)Nc3cc(C)on3)n2)cc1,3,11,-62,-21,17*,6,-1,7
Cc1nc(-c2cccnc2)sc1C(=O)Nc1ccc(Cl)cc1,-1,-2,12,-14,-1,2,nt,nt
COc1ccc(NC(=O)Nc2nnc(-c3ccccc3SCc3ccccc3)s2)cc1,-5,3,-13,11,18*,1,17*,5
C=CCc1cc(/C=N/NC(=O)CSc2nnc(CCCc3ccc(OC)cc3)o2)cc(OC)c1O,4,1,-2,-14,33*,14,5,3
COc1ccc(CCNC(=O)CNC(=O)Cn2ccc3ccccc3c2=O)cc1OC,0,-3,15,0,-2,12,nt,nt
O=C1Nc2ccccc2C(=O)N2C[C@@H](O)C[C@H]12,-3,-1,3,9,-1,0,nt,nt
Cc1ccc(NC(=O)c2ccc(NCc3ccco3)c([N+](=O)[O-])c2)cc1Cl,2,6,-32,-23,11*,3,25*,26*
O=C1NC[C@@H](Cc2cccc3ccccc23)N(CCc2cc(C(F)(F)F)cc(C(F)(F)F)c2)C1=O,7,3,-18,-37,11*,-1,9.8*,3
CCN1/C(=C/c2ccc3cc(C)ccc3[n+]2CC)Sc2cc(C)c(C)cc21,5,4,-20,-13,29*,-11,79*,11
